The record followed here is ChEMBL document CHEMBL1123959, “Orally active hydroxamic acid inhibitors of leukotriene biosynthesis” (J Med Chem, 1988).

Bounds are passed on as bounds.

By IC50 is commonly meant the concentration that inhibits the measured activity by half. A low value points to higher potency. For orientation: ED50 means the dose that gives a 50% effect, or the effect in half of the subjects. Low values mean an effect at a small dose, high ones a need for a large dose. What is called inhibition in vivo is the change of the read-out against control, counted positive when it falls. Read a low inhibition in vivo as a response near the control.

Assay [1] concerns the target T1, Polyunsaturated fatty acid 5-lipoxygenase (Rattus norvegicus, UniProt P12527).
T1 sequence (P12527 whole entry): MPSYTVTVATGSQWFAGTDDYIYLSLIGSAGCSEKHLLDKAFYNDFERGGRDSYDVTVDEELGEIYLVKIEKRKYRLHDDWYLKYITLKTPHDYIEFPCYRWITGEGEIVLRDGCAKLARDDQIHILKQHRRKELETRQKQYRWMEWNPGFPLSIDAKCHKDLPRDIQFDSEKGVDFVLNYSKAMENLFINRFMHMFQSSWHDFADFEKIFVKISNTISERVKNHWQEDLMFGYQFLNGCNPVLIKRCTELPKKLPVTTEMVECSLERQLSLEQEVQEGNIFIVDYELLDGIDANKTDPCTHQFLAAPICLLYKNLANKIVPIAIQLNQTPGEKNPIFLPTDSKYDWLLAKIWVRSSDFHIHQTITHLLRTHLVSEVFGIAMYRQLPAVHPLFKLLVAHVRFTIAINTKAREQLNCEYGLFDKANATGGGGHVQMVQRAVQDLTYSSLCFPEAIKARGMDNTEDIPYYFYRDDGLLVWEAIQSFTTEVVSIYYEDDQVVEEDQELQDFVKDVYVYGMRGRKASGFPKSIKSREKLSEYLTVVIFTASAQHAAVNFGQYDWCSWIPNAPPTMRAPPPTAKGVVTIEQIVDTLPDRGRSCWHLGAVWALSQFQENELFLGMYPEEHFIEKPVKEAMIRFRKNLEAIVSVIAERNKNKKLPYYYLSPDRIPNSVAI
Kind of assay: In vitro inhibition of 5-lipoxygenase in RBL-1 cells. It is filed as cell-based. A digest of the protocol:
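The enzyme was 5-lipoxygenase in the 2000g supernatant of RBL-1 cell homogenate. IC50 is reported with 95% confidence limits.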

Assay [2] is filed under the species Rattus norvegicus. Kind of assay: Effective dosage to inhibit leukotriene biosynthesis in rat peritoneal anaphylaxis model. It is filed as functional. Summed up: (§1)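 Rats were primed ip with rabbit antibody to bovine serum albumin and challenged ip with BSA 3 h later. Inhibitors were given orally by gavage 1 h before challenge. Rats were killed 15 min after challenge, and peritoneal fluid leukotrienes were measured by radioimmunoassay. ED50 is given with 95% confidence limits. Percent inhibition at a fixed dose is the mean ± SEM (n = 8).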

In assay [3] the test system is Rattus norvegicus. Kind of assay: Plasma concentration after 6 hr of peroral administration at 100 mg/kg was determined in rats. It is filed as functional, organism-based. Further details: dose 100 mg/kg. A digest of the protocol: (§2)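 Rats received 100 mg/kg orally by gavage. Blood was drawn from a lateral tail vein at the set times, and plasma was separated by centrifugation. Proteins were precipitated with methanol, and compound was quantified by HPLC with UV detection at its absorbance maximum. Values are the average of two determinations ± range.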

In assay [4] the test system is Rattus norvegicus. Briefly: Plasma concentration after 1 hr of peroral administration at 100 mg/kg was determined in rats. It is filed as functional, organism-based. Further details: dose 100 mg/kg. A digest of the protocol:
as §2

Assay [5] has as its system Rattus norvegicus. Briefly: Plasma concentration after 3h of peroral administration at 100 mg/kg was determined in rats. It is filed as functional, organism-based. Further details: dose 100 mg/kg. A digest of the protocol:
as §2

Assay [6] deals with Rattus norvegicus. Briefly: Percentage inhibition of leukotriene biosynthesis in rat peritoneal anaphylaxis model at 100 mg/kg. It is filed as functional. A digest of the protocol: as §1

In the case of `CC(=O)N(O)C(C)c1ccc2ccccc2c1` (stereo not drawn), the concentration for half-maximal inhibition (IC50) in assay [1] was determined as 540 nM. The compound further registered an ED50 in the assay filed under Rattus norvegicus [2] of 19 mg/kg. The Plasma concentration in the assay with Rattus norvegicus [3] worked out at 33 µM; in the assay with Rattus norvegicus [4], 91 µM; in the assay with Rattus norvegicus [5] it was 26 µM.

`CC(C)Cc1ccc(C(C)C(=O)N(C)O)cc1` (stereo not drawn) showed an IC50 in assay [1] of 290 nM. Also, the Plasma concentration with Rattus norvegicus [3], with Rattus norvegicus [4] and in the assay on Rattus norvegicus [5] was less than 9 µM throughout. The compound further gave an inhibition in vivo at 100 mg/kg in the assay on Rattus norvegicus [6] of 65%.

`CC(C(=O)N(C)O)c1ccc2ccccc2c1` (stereo not drawn) returned an IC50 in assay [1] of 590 nM. Besides, the results for the Plasma concentration with Rattus norvegicus [3], with Rattus norvegicus [4] and in the assay on Rattus norvegicus [5] were 1.4 µM, 37 µM and 13 µM, respectively.

In turn, `CC(=O)N(O)C(C)c1ccc(CC(C)C)cc1` (stereo not drawn) had a 50% inhibitory concentration (IC50) in assay [1] of 420 nM. Moreover, the median effective dose (ED50) in the assay filed under Rattus norvegicus [2] is 24 mg/kg. In addition, the Plasma concentration turned out to be 5 µM in the assay on Rattus norvegicus [3], 21 µM in the assay with Rattus norvegicus [4] and 10 µM with Rattus norvegicus [5].

Take `CC(=O)N(O)C(C)c1ccc(OCc2ccccc2)cc1` (stereo not drawn): in assay [1], the IC50 was found to be 370 nM. In the assay listed under Rattus norvegicus [2], this compound had an ED50 of 8 mg/kg. The Plasma concentration in the assay with Rattus norvegicus [3] is 95 µM; with Rattus norvegicus [4] it was 110 µM; in the assay on Rattus norvegicus [5] it was 140 µM.

`CCCCOc1ccc(C(C)C(=O)N(C)O)cc1` (stereo not drawn) displayed an IC50 in assay [1] of 780 nM. The Plasma concentration came to 3.2 µM in the assay on Rattus norvegicus [3], 58 µM in the assay with Rattus norvegicus [4] and 7.3 µM in the assay with Rattus norvegicus [5]. In the assay on Rattus norvegicus [6], this compound returned an inhibition in vivo at 100 mg/kg of 62%.

For `CCCCOc1ccc(C(C)N(O)C(C)=O)cc1` (stereo not drawn), the IC50 in assay [1] stood at 790 nM. This compound showed an ED50 in the assay filed under Rattus norvegicus [2] of 17 mg/kg. The Plasma concentration was found to be 13 µM with Rattus norvegicus [3], 92 µM in the assay with Rattus norvegicus [4] and 71 µM with Rattus norvegicus [5].

`CC(C(=O)N(C)O)c1ccc(OCc2ccccc2)cc1` (stereo not drawn) returned an ED50 in the assay listed under Rattus norvegicus [2] of 40 mg/kg. The Plasma concentration with Rattus norvegicus [3] amounted to 3.8 µM; with Rattus norvegicus [4] it was 8 µM; in the assay on Rattus norvegicus [5], 5.8 µM.
